We go through 19 molecules from ChEMBL document CHEMBL1909610, “Synthesis and antioxidant activities of novel 4-Schiff base-7-benzyloxy-coumarin derivatives” (Bioorg Med Chem Lett, 2011).

Holding throughout (assay type): functional
The nature of test [1]: Antioxidant activity assessed as ABTS radical scavenging activity after 3 mins by spectrophotometric analysis. The essentials:
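ABTS radical cation generated from 2 mM ABTS stock in PBS pH 7.4 reacted with 70 mM K2S2O8 in the dark at room temperature for 15-16 h, then diluted with PBS to A734 0.700 ± 0.030. Sample solutions at various concentrations mixed with ABTS radical (0.1:1.9 ml). Absorbance read at ambient temperature after 3 min. Percent scavenging vs control without sample; triplicate; IC50 = concentration scavenging 50%.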

A short description of test [2]: Antioxidant activity assessed as superoxide anioin radical scavenging activity after 5 mins by spectrophotometric analysis. The essentials:
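Pyrogallol autoxidation at room temperature: 0.05 M Tris-HCl buffer, sample in DMF at various concentrations and 30 mM 1,2,3-trihydroxybenzene reacted 5 min. Stopped with 8.0 M HCl; absorbance at 320 nm against blank. Percent scavenging vs no-sample absorbance, triplicate; IC50 as concentration scavenging 50%.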

Test [3] can be described thus: Antioxidant activity assessed as hydroxyl radical scavenging activity after 1 hr by spectrophotometric analysis. In a few lines:
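Salicylate method: 20 mM sodium salicylate, 1.5 mM FeSO4, sample at various concentrations, then 6 mM H2O2 (stock levels), mixed and held in a 37 °C water bath 1 h. Absorbance at 510 nm against blank; percent scavenging vs no-sample absorbance; triplicate; ascorbic acid positive control; IC50 as 50% scavenging concentration.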

In test [4] the test system is Radical scavenging activity. In words: Antioxidant activity assessed as DPPH free radical scavenging activity after 30 mins by spectrophotometric analysis. In a few lines:
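Sample dissolved in DMF at several concentrations, added to 0.004% (w/v) DPPH in ethanol, incubated at 37 °C. Absorbance at 517 nm after 30 min. Percent scavenging computed against a control lacking scavenger; triplicate means; IC50 taken as concentration giving 50% radical scavenging.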
A general note: DPPH is a stable violet radical that fades when it is reduced.

Usually IC50 stands for the concentration at which inhibition is half-maximal. Take `O=c1cc(/C=N\Nc2ccc([N+](=O)[O-])cc2)c2c(OCc3ccccc3)cc(OCc3ccccc3)cc2o1`: the IC50 worked out at 15.5 µM in test [1] (read-out: IC50), 419 µM in test [2], 97.9 µM in test [3] (read-out: IC50) and 1610 µM in test [4] (read-out: IC50).

With `N/N=C\c1cc(=O)oc2cc(OCc3ccccc3)ccc12`, the IC50 in test [1] (read-out: IC50) is 9.74 µM; in test [2], 131 µM; in test [3] it was “Not Active”; in test [4] (read-out: IC50) it was 1290 µM.

Take `N/N=C\c1cc(=O)oc2cc(OCc3ccccc3)cc(OCc3ccccc3)c12`: the IC50 in test [1] (read-out: IC50) is 363 µM; in test [2], 36.5 µM; in test [3] (read-out: IC50) it was > 2000 µM; in test [4], “Not Active”.

Take `O=c1cc(/C=N\Nc2ccccc2)c2ccc(OCc3ccccc3)cc2o1`: the IC50 stood at 13.2 µM in test [1] (read-out: IC50), 416 µM in test [2], 455 µM in test [3] (read-out: IC50) and 57.7 µM in test [4] (read-out: IC50).

On to `O=c1cc(/C=N\Nc2ccccc2)c2c(OCc3ccccc3)cc(OCc3ccccc3)cc2o1`, for which the IC50 came out at 40.1 µM in test [1] (read-out: IC50), 303 µM in test [2], 401 µM in test [3] (read-out: IC50) and 76.4 µM in test [4] (read-out: IC50).

For the molecule `O=c1cc(/C=N\Nc2ccc([N+](=O)[O-])cc2)c2ccc(OCc3ccccc3)cc2o1`, the IC50 was 9.51 µM in test [1] (read-out: IC50), > 2000 µM in test [2], > 2000 µM in test [3] (read-out: IC50) and 1350 µM in test [4] (read-out: IC50).

Turning to `O=c1cc(/C=N\Nc2ccc([N+](=O)[O-])cc2[N+](=O)[O-])c2ccc(OCc3ccccc3)cc2o1`, the IC50 in test [1] (read-out: IC50) is 6.49 µM; in test [2], 181 µM; in test [3] (read-out: IC50), 1970 µM; in test [4] (read-out: IC50) it was 10.5 µM.

As to `O=c1cc(/C=N\Nc2ccc([N+](=O)[O-])cc2[N+](=O)[O-])c2c(OCc3ccccc3)cc(OCc3ccccc3)cc2o1`, the IC50 result was “Not Active” in test [1], 292 µM in test [2], 734 µM in test [3] (read-out: IC50) and “Not Active” in test [4].

Regarding `Nc1ccccc1/N=C\c1cc(=O)oc2cc(OCc3ccccc3)ccc12`, the IC50 in test [1] (read-out: IC50) is 9.25 µM; in test [2], 217 µM; in test [3] (read-out: IC50), 34.6 µM; in test [4] (read-out: IC50) it was 857 µM.

As to `Nc1ccccc1/N=C\c1cc(=O)oc2cc(OCc3ccccc3)cc(OCc3ccccc3)c12`, the IC50 in test [1] (read-out: IC50) was found to be 7.53 µM; in test [2], 258 µM; in test [3] (read-out: IC50) it was 624 µM; in test [4] (read-out: IC50) it was 315 µM.

With `O=c1cc(/C=N\c2ccc(O)cc2)c2ccc(OCc3ccccc3)cc2o1`, the IC50 in test [1] (read-out: IC50) is 64.5 µM; in test [2], 525 µM; in test [3] (read-out: IC50) it was 233 µM; in test [4] (read-out: IC50), 36.6 µM.

Turning to `O=c1cc(/C=N\c2ccc(O)cc2)c2c(OCc3ccccc3)cc(OCc3ccccc3)cc2o1`, the IC50 in test [1] (read-out: IC50) stood at 3.57 µM; in test [2], 249 µM; in test [3] (read-out: IC50), 107 µM; in test [4] (read-out: IC50) it was 6.91 µM.

As for `O=c1cc(/C=N\c2ccccc2O)c2ccc(OCc3ccccc3)cc2o1`, the IC50 was 1.29 µM in test [1] (read-out: IC50), 469 µM in test [2], “Not Active” in test [3] and 33.3 µM in test [4] (read-out: IC50).

As to `O=c1cc(/C=N\c2ccccc2O)c2c(OCc3ccccc3)cc(OCc3ccccc3)cc2o1`, the IC50 came out at 7.76 µM in test [1] (read-out: IC50), 33.1 µM in test [2], 348 µM in test [3] (read-out: IC50) and 16.2 µM in test [4] (read-out: IC50).

With `O=c1cc(/C=N\O)c2ccc(OCc3ccccc3)cc2o1`, the IC50 in test [1] (read-out: IC50) was 22.8 µM; in test [2], > 2000 µM; in test [3] (read-out: IC50) it was > 2000 µM; in test [4] (read-out: IC50), 2410 µM.

Turning to `O=c1cc(/C=N\O)c2c(OCc3ccccc3)cc(OCc3ccccc3)cc2o1`, the IC50 was 38.6 µM in test [1] (read-out: IC50), > 2000 µM in test [2], “Not Active” in test [3] and “Not Active” in test [4].

As to `O=c1cc(-c2nc3ccccc3[nH]2)c2ccc(OCc3ccccc3)cc2o1`, the IC50 result in test [1] is “Not Active”; in test [2], 146 µM; in test [3] it was “Not Active”; in test [4], “Not Active”.

`O=C1O[C@H]([C@@H](O)CO)C(O)=C1O` [ASCORBIC ACID]: the IC50 in test [1] (read-out: IC50) was 12.8 µM; in test [2], 15.6 µM; in test [3] (read-out: IC50), 73.8 µM; in test [4] (read-out: IC50) it was 43.8 µM.

`Cc1cc(C(C)(C)C)c(O)c(C(C)(C)C)c1` [BUTYLATED HYDROXYTOLUENE]: the IC50 in test [1] (read-out: IC50) was 37 µM; in test [2], 254 µM; in test [3] (read-out: IC50) it was > 2000 µM; in test [4] (read-out: IC50), 65.8 µM.
